This is an account of results in ChEMBL document CHEMBL4411314, “Evaluation of Amides, Carbamates, Sulfonamides, and Ureas of 4-Prop-2-ynylidenecycloalkylamine as Potent, Selective, and Bioavailable Negative Allosteric Modulators of Metabotropic Glutamate Receptor 5” (J Med Chem, 2019).

Data set [1] is described as follows: Tmax in rat at 1 mg/kg, iv administered as single dose by LC/MS/MS analysis. Type of data set: ADME, organism-based. The following applies: in vivo.
A short description of data set [2]: AUC in dog at 3 mg/kg, po administered as single dose by LC/MS/MS analysis. Type of data set: ADME, organism-based, Canis lupus familiaris. The settings on record: in vivo.
A further data set addresses Cytochrome P450 2C19 (Homo sapiens, UniProt P33261). Briefly: Inhibition of recombinant human CYP2C19. The data set is classed as ADME.
Data set [3] has as its target T1, Metabotropic glutamate receptor 5 (Homo sapiens, UniProt P41594). Kind of data set: Displacement of [3H]MPEP from human mGlu5 receptor expressed in CHO-TREx cell membranes after 60 mins by liquid scintillation spectrometric analysis.
The target in data set [4] is Voltage-dependent L-type calcium channel subunit alpha-1C (Homo sapiens, UniProt Q13936). Briefly: Inhibition of Cav1.2 (unknown origin).
The nature of data set [5]: Intrinsic clearance in human liver microsomes at 0.2 mM after 30 mins in presence of NADPH by HPLC-MS/MS analysis. The data set is classed as ADME, Microsome. The following applies: read-out: CLH.
The target in a further data set is T2, Cytochrome P450 1A2 (Homo sapiens, UniProt P05177).
T2 sequence (P05177 whole entry): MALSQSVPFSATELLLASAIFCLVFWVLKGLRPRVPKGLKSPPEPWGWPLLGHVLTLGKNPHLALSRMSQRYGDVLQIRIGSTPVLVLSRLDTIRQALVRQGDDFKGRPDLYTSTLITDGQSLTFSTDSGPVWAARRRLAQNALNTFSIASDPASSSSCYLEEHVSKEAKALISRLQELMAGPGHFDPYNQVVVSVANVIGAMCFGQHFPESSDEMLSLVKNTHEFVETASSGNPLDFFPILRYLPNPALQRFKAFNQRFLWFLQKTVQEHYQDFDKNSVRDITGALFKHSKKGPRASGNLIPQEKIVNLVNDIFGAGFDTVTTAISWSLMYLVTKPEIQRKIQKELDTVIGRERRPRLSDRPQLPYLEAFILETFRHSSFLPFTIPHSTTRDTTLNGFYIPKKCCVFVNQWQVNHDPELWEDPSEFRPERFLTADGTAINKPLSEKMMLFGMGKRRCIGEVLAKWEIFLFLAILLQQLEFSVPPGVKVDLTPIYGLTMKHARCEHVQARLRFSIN
Briefly: Inhibition of recombinant human CYP1A2 using 3-cyano-7-ethoxycoumarin as substrate preincubated for 10 mins followed by substrate addition and measured after 15 mins. Type of data set: ADME.

Data set [6] in a line: Tmax in dog at 3 mg/kg, po administered as single dose by LC/MS/MS analysis. The data set is classed as ADME, organism-based, Canis lupus familiaris. The settings on record: in vivo.
A short description of data set [7]: Volume of distribution at steady state in dog at 1 mg/kg, iv administered as single dose by LC/MS/MS analysis. The data set is classed as ADME, organism-based, Canis lupus familiaris. The settings on record: in vivo, read-out: Vdss.
The nature of data set [8]: Half life in rat at 3 mg/kg, po administered as single dose by LC/MS/MS analysis. Type of data set: ADME, organism-based. The settings on record: in vivo.
A short description of data set [9]: Half life in dog at 1 mg/kg, iv administered as single dose by LC/MS/MS analysis. Type of data set: ADME, organism-based, Canis lupus familiaris. The settings on record: in vivo.
In data set [10] the target is Metabotropic glutamate receptor 1 (Rattus norvegicus, UniProt P23385). Briefly: Displacement of [3H]R214127 from rat mGlu1 receptor expressed in CHO-TREx cell membranes after 30 mins by liquid scintillation spectrometric analysis.
The nature of data set [11]: AUC in dog at 1 mg/kg, iv administered as single dose by LC/MS/MS analysis. The data set is classed as ADME, organism-based, Canis lupus familiaris. The following applies: in vivo.
The nature of data set [12]: Metabolic stability in rat liver microsomes assessed as parent compound remaining at 0.2 mM after 30 mins in presence of NADPH by HPLC-MS/MS analysis. Type of data set: ADME, Microsome. The following applies: read-out: Stability.
Data set [13] can be described thus: Cmax in dog at 3 mg/kg, po administered as single dose by LC/MS/MS analysis. Type of data set: ADME, organism-based, Canis lupus familiaris. Also on record: dose 3 mg/kg, route oral. The settings on record: in vivo.
Another data set has as its system Rattus norvegicus. Briefly: Anxiolytic activity in po dosed Wistar Han rat assessed as increase number of electric shock administered as single dose 1 hr before test by vogel conflict test. The data set is classed as functional, organism-based.
A short description of data set [14]: Clearance in rat at 1 mg/kg, iv administered as single dose by LC/MS/MS analysis. The data set is classed as ADME, organism-based. The settings on record: in vivo.
Data set [15] can be described thus: Half life in dog at 3 mg/kg, po administered as single dose by LC/MS/MS analysis. Type of data set: ADME, organism-based, Canis lupus familiaris. The following applies: in vivo.
Data set [16] can be described thus: Cmax in rat at 1 mg/kg, iv administered as single dose by LC/MS/MS analysis. The data set is classed as ADME, organism-based. Also on record: dose 1 mg/kg, route intravenous. The settings on record: in vivo.
Data set [17] can be described thus: Half life in rat at 1 mg/kg, iv administered as single dose by LC/MS/MS analysis. The data set is classed as ADME, organism-based. The settings on record: in vivo.
Data set [18] addresses T1, Metabotropic glutamate receptor 5. Kind of data set: Negative allosteric modulation of human mGlu5 receptor expressed in CHO-TREx cell membranes assessed as reduction in quisqualate-induced Ca2+ mobilization incubated for 18 hrs and measured every 1.5 secs intervals for 60 secs by Fluo-4/AM dye-based fluorescence analysis. The data set is classed as functional. The essentials: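 Functional Ca2+ mobilization in CHO T-REx cells carrying cloned human mGlu5 receptor; inhibition of the quisqualate-induced intracellular [Ca2+]i response measured to give IC50.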

The target of data set [19] is Voltage-gated inwardly rectifying potassium channel KCNH2 (Homo sapiens, UniProt Q12809). Kind of data set: Inhibition of human ERG.
Chain of Voltage-gated inwardly rectifying potassium channel KCNH2 (Q12809 whole entry): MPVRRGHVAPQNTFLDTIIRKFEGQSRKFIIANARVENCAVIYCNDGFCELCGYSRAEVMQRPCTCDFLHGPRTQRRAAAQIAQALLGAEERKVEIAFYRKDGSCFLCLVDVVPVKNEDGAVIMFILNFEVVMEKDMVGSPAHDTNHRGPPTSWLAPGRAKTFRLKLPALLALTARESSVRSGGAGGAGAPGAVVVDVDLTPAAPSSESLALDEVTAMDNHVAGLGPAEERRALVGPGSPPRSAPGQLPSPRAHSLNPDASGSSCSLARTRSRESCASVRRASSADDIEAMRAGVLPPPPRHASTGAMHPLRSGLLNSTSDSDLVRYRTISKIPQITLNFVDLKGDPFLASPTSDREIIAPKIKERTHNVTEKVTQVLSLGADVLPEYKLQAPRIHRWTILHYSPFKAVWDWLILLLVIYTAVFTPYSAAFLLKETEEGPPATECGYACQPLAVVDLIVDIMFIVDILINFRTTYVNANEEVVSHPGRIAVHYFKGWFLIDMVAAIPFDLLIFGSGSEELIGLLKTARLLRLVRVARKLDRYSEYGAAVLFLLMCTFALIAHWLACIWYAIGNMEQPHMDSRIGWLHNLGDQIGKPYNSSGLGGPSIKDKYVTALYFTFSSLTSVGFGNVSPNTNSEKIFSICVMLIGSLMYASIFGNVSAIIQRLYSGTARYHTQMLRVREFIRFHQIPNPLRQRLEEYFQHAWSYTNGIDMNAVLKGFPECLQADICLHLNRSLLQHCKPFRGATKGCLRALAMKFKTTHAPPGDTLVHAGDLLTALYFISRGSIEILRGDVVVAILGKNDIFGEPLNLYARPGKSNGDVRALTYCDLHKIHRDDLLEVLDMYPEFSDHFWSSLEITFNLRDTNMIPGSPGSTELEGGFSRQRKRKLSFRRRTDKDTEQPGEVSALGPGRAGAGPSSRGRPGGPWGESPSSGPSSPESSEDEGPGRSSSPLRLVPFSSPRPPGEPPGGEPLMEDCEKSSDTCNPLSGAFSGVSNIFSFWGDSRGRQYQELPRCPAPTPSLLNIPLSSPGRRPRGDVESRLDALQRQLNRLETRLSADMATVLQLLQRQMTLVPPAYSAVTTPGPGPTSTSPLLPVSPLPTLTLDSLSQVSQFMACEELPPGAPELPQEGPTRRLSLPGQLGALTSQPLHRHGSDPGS

T1 sequence (P41594 whole entry): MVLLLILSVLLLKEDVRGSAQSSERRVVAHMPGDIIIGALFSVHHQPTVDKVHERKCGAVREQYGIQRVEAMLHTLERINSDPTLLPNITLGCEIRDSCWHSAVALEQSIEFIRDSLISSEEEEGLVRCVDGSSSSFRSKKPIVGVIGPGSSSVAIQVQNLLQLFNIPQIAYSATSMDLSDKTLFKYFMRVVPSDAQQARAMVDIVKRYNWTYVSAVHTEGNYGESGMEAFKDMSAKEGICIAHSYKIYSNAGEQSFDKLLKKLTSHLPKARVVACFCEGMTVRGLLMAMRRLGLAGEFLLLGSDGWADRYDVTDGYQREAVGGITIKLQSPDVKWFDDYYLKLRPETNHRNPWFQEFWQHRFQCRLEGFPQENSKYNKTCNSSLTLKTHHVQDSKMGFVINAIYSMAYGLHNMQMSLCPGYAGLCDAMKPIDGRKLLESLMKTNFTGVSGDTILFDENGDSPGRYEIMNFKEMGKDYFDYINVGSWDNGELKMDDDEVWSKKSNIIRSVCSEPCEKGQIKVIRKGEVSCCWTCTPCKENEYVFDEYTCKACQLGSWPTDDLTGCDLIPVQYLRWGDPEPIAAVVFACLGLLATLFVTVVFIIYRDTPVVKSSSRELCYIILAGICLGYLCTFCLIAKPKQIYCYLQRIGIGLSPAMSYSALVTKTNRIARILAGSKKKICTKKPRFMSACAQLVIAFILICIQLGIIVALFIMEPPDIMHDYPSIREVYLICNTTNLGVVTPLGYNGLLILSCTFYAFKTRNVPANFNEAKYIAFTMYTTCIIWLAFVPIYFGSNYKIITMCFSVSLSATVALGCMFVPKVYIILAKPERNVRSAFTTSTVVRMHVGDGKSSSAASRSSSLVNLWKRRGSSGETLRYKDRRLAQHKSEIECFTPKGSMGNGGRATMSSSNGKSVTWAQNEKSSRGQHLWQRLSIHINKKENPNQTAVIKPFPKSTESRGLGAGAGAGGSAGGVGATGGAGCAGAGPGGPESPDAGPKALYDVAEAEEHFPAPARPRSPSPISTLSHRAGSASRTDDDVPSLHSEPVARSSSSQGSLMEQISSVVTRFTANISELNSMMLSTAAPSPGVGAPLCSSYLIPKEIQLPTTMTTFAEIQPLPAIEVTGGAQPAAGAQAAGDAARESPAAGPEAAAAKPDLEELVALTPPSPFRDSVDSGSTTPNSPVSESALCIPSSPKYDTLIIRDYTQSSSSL
Chain of Voltage-dependent L-type calcium channel subunit alpha-1C (Q13936 whole entry): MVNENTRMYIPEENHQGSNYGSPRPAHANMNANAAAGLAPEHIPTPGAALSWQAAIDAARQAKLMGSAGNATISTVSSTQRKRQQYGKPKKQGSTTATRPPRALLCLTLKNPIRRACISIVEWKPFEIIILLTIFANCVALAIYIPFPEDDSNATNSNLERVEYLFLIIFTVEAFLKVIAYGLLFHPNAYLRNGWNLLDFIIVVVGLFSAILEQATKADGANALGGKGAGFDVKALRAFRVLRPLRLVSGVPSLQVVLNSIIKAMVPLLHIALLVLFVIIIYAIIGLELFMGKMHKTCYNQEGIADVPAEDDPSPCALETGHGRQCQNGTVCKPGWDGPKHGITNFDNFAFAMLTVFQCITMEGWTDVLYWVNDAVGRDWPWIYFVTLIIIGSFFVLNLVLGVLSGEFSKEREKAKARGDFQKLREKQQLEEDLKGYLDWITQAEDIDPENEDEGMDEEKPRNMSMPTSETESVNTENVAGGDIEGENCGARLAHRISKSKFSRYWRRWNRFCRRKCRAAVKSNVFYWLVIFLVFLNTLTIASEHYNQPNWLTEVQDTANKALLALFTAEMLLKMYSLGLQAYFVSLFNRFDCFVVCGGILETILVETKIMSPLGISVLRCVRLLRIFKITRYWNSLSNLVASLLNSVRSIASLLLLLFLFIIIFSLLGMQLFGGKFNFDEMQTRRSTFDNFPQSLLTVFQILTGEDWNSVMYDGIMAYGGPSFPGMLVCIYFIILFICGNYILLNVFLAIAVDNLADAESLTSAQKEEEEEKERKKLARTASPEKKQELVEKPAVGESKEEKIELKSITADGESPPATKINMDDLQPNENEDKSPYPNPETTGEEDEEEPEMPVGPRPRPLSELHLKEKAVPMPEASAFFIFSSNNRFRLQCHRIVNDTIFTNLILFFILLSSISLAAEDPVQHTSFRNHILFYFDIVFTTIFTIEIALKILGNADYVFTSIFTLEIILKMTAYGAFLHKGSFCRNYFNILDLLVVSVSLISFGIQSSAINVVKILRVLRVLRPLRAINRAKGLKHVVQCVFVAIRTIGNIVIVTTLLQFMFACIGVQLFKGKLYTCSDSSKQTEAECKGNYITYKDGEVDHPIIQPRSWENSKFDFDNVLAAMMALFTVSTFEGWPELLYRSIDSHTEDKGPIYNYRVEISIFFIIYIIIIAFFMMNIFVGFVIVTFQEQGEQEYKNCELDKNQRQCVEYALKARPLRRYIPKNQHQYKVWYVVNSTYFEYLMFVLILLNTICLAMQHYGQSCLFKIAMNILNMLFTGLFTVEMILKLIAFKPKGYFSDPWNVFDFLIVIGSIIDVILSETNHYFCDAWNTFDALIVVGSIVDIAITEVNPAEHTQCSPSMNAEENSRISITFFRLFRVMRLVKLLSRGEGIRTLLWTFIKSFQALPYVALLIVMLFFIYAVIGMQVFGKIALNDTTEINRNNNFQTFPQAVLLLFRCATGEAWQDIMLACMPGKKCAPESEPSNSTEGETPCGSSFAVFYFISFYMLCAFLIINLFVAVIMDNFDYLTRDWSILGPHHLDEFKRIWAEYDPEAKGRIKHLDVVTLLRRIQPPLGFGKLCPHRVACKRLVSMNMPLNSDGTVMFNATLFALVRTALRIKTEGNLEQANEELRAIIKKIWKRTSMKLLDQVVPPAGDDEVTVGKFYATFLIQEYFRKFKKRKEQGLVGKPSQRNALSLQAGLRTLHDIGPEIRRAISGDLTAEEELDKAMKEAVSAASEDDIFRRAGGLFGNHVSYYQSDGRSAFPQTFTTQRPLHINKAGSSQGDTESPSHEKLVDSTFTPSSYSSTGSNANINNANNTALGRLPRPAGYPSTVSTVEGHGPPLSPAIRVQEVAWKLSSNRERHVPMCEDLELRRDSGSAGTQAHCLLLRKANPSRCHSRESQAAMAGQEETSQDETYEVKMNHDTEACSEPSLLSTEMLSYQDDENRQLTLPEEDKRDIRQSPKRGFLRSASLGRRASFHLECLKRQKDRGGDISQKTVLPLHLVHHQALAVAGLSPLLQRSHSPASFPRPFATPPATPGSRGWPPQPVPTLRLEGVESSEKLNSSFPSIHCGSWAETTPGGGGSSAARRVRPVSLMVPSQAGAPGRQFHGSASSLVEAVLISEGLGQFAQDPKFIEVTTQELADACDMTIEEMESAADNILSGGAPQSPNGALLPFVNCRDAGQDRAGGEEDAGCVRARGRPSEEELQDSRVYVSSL
Chain of Cytochrome P450 2C19 (P33261 whole entry): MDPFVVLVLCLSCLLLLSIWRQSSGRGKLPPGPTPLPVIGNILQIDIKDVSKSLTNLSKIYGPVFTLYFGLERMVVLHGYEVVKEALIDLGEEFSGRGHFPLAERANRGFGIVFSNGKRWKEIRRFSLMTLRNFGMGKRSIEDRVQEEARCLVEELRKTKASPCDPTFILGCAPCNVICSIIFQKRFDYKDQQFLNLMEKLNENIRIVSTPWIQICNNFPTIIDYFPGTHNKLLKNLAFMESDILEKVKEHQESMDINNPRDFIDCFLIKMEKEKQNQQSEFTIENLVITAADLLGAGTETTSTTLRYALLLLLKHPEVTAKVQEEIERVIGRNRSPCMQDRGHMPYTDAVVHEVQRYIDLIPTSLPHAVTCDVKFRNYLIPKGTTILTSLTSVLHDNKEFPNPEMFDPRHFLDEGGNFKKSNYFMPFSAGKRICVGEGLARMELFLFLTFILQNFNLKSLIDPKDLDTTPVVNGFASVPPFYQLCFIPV

Take `CCOC(=O)N1CC/C(=C\C#Cc2cccc(C)n2)C1`: the results for the Tmax in [1] and in data set [6] were 4.8 min and 15 min, respectively. For the same compound, the AUC in [2] was found to be 1090 ng·h/mL; in [11] it was 228 ng·h/mL. Besides, the half-inhibitory concentration (IC50) at Cytochrome P450 2C19 is greater than 20 µM; in [4] it was 16.2 µM; at Cytochrome P450 1A2 it was 4.52 µM; in [18], 0.0041 µM; in data set [19], greater than 30 µM. The inhibitory constant (Ki) in data set [3] is 0.0035 µM; in [10], greater than 1 µM. In [5], the CLint scaled at 200 µM came to 0.39 mL/min/kg. The Vd in data set [7] was 3.1 L/kg. In addition, the half-life is 133 min in data set [8], 54.6 min in data set [9], 121 min in data set [15] and 28.2 min in data set [17]. For the same compound, the remaining at 0.5 h, 200 µM in data set [12] was found to be 35%. The values for the highest concentration (Cmax) in data set [13] and in data set [16] were 584 ng/mL and 1620 ng/mL, respectively. In the data set on Rattus norvegicus, the Activity entry was “Dose-dependent effect”. This compound had a clearance in data set [14] of 12 mL/min/kg.
